Source: ChEMBL document CHEMBL1123776, “Solid-phase synthesis and biological properties of psi [CH2NH] pseudopeptide analogues of a highly potent somatostatin octapeptide” (1987)

How the values were obtained:
[1] = organism: Rattus norvegicus; assay: Ability to inhibit growth hormone release in vitro in cultured rat anterior pituitary cells; type: functional, Pituitary gland cell
Summary of the method: (§1)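 Primary cultures of male rat anterior pituitary cells were kept for 4 days and then exposed to peptide. GH in the medium was measured by radioimmunoassay. The EC50 (50% inhibition of GH secretion) was fitted with ALLFIT. Potency was expressed as the ratio to the EC50 of tetradecapeptide SRIF as reference standard.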

[2] = organism: Rattus norvegicus; assay: Activity is measured as concentration producing 50% inhibition of growth hormone secretion in rats; type: functional; summary of the method: as §1
[3] = system: Rattus norvegicus; assay: Ability to inhibit growth hormone release in vivo in sodium pentobarbital anesthetized rats; type: functional
Summary of the method: (§2)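 Male Sprague-Dawley rats anesthetized with sodium pentobarbital were given peptide, with saline and tetradecapeptide SRIF controls, at doses of 0.003–10 µg/100 g BW. Plasma GH was measured by radioimmunoassay. Values are mean ± SEM, with the number of rats per group given.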

[4] = system: Rattus norvegicus; assay: Ability to inhibit growth hormone release in the anesthetized rats measured as plasma growth hormone at a dose of 0.6 ug/100 g BW; type: functional, organism-based; summary of the method: as §2
[5] = system: Rattus norvegicus; assay: Ability to inhibit growth hormone release in the anesthetized rats measured as plasma growth hormone at a dose of 0.2 ug/100 g BW; type: functional, organism-based; summary of the method: as §2
[6] = system: Rattus norvegicus; assay: Ability to inhibit growth hormone release in the anesthetized rats measured as plasma growth hormone at a dose of 0.1 ug/100 g BW; type: functional, organism-based; summary of the method: as §2
[7] = system: Rattus norvegicus; assay: Ability to inhibit growth hormone release in the anesthetized rats measured as plasma growth hormone at a dose of 1 ug/100 g BW; type: functional, organism-based; summary of the method: as §2
[8] = system: Rattus norvegicus; assay: Ability to inhibit growth hormone release in the anesthetized rats measured as plasma growth hormone at a dose of 10 ug/100 g; type: functional, organism-based; summary of the method: as §2
[9] = system: Rattus norvegicus; assay: Ability to inhibit growth hormone release in the anesthetized rats measured as plasma growth hormone at a dose of 10 ug/100 g BW; type: functional, organism-based; summary of the method: as §2
[10] = system: Rattus norvegicus; assay: Ability to inhibit growth hormone release in the anesthetized rats measured as plasma growth hormone at a dose of 0.01 ug/100 g BW; type: functional, organism-based; summary of the method: as §2
[11] = system: Rattus norvegicus; assay: Ability to inhibit growth hormone release in the anesthetized rats measured as plasma growth hormone at a dose of 0.03 ug/100 g BW; type: functional, organism-based; summary of the method: as §2
[12] = system: Rattus norvegicus; assay: Ability to inhibit growth hormone release in the anesthetized rats measured as plasma growth hormone at a dose of 0.09 ug/100 g BW; type: functional, organism-based; summary of the method: as §2
[13] = system: Rattus norvegicus; assay: Ability to inhibit growth hormone release in the anesthetized rats measured as plasma growth hormone ata dose of 0.01 ug/100 g BW; type: functional, organism-based; summary of the method: as §2

Row | SMILES | Potency [1] [%] | ED50 [2] [nM] | Potency [3] [%] | Plasma GH [6] [ng/mL] | Plasma GH [7] [ng/mL] | further results
1 | CC(C)[C@@H]1NC(=O)[C@H](CCCCN)NC(=O)[C@@H](Cc2c[nH]c3ccccc23)NC(=O)[C@H](Cc2ccc(O)cc2)NC[C@@H](NC(=O)[C@H](N)Cc2ccccc2)CSSC[C@@H](C(=O)N[C@H](C(N)=O)[C@@H](C)O)NC1=O | 17.43 | 0.35 | 1960 |  |  | 
2 | CC(C)[C@@H]1CN[C@H](C(=O)N[C@H](C(N)=O)[C@@H](C)O)CSSC[C@H](NC(=O)[C@H](N)Cc2ccccc2)C(=O)N[C@@H](Cc2ccc(O)cc2)C(=O)N[C@H](Cc2c[nH]c3ccccc23)C(=O)N[C@@H](CCCCN)C(=O)N1 | 0.02 | 350 | 2 |  |  | 
3 | CC(C)[C@H]1NC(=O)[C@H](CCCCN)NC(=O)[C@@H](Cc2c[nH]c3ccccc23)NC(=O)[C@H](Cc2ccc(O)cc2)NC(=O)[C@@H](NC[C@@H](N)Cc2ccccc2)CSSC[C@H](C(=O)N[C@H](C(N)=O)[C@@H](C)O)NC1=O |  |  |  |  |  | Plasma GH [4]: 90 ng/mL; Plasma GH [5]: 185 ng/mL
4 | CC(C)[C@@H]1CN[C@@H](C(=O)N[C@H](C(N)=O)[C@@H](C)O)CSSC[C@H](NC(=O)[C@@H](N)Cc2ccccc2)C(=O)N[C@@H](Cc2ccc(O)cc2)C(=O)N[C@H](Cc2c[nH]c3ccccc23)CN[C@@H](CCCCN)C(=O)N1 |  |  |  | 509 | 393 | Plasma GH [8]: 325 ng/mL
5 | CC(C)[C@H]1NC(=O)[C@H](CCCCN)NC[C@@H](Cc2c[nH]c3ccccc23)NC(=O)[C@H](Cc2ccc(O)cc2)NC(=O)[C@@H](NC(=O)[C@@H](N)Cc2ccccc2)CSSC[C@H](C(=O)N[C@H](C(N)=O)[C@@H](C)O)NC1=O |  |  |  | 325 | 348 | Plasma GH [9]: 265 ng/mL
6 | CC(C)[C@@H]1NC(=O)[C@H](CCCCN)NC(=O)[C@@H](Cc2c[nH]c3ccccc23)NC(=O)[C@H](Cc2ccc(O)cc2)NC(=O)[C@@H](NC[C@@H](N)Cc2ccccc2)CSSC[C@@H](C(=O)N[C@H](C(N)=O)[C@@H](C)O)NC1=O | 1.01 | 6.1 | 160 |  |  | 
7 | CC(C)[C@H]1NC(=O)[C@H](CCCCN)NC(=O)[C@@H](Cc2c[nH]c3ccccc23)NC(=O)[C@H](Cc2ccc(O)cc2)NC(=O)[C@@H](NC(=O)[C@@H](N)Cc2ccccc2)CSSC[C@H](CN[C@H](C(N)=O)[C@@H](C)O)NC1=O |  |  |  |  |  | Plasma GH [4]: 156 ng/mL; Plasma GH [5]: 248 ng/mL
8 | CC(C)[C@H]1NC(=O)[C@H](CCCCN)NC(=O)[C@@H](Cc2c[nH]c3ccccc23)NC(=O)[C@H](Cc2ccc(O)cc2)NC[C@@H](NC(=O)[C@@H](N)Cc2ccccc2)CSSC[C@H](C(=O)N[C@H](C(N)=O)[C@@H](C)O)NC1=O |  |  |  |  |  | Plasma GH [10]: 146 ng/mL; Plasma GH [11]: 98 ng/mL
9 | CC(C)[C@@H]1NC[C@H](CCCCN)NC(=O)[C@@H](Cc2c[nH]c3ccccc23)NC(=O)[C@H](Cc2ccc(O)cc2)NC(=O)[C@@H](NC(=O)[C@H](N)Cc2ccccc2)CSSC[C@@H](C(=O)N[C@H](C(N)=O)[C@@H](C)O)NC1=O | 67.27 | 0.092 | 434 |  |  | 
10 | CC(C)[C@H]1NC[C@H](CCCCN)NC(=O)[C@@H](Cc2c[nH]c3ccccc23)NC(=O)[C@H](Cc2ccc(O)cc2)NC(=O)[C@@H](NC(=O)[C@@H](N)Cc2ccccc2)CSSC[C@H](C(=O)N[C@H](C(N)=O)[C@@H](C)O)NC1=O |  |  |  |  |  | Plasma GH [11]: 174 ng/mL; Plasma GH [12]: 120 ng/mL
11 | CC(C)[C@H]1NC(=O)[C@H](CCCCN)NC(=O)[C@@H](Cc2c[nH]c3ccccc23)NC[C@H](Cc2ccc(O)cc2)NC(=O)[C@@H](NC(=O)[C@@H](N)Cc2ccccc2)CSSC[C@H](C(=O)N[C@H](C(N)=O)[C@@H](C)O)NC1=O |  |  |  | 307 | 176 | Plasma GH [9]: 137 ng/mL
12 | CC(C)[C@@H]1NC(=O)[C@H](CCCCN)NC(=O)[C@@H](Cc2c[nH]c3ccccc23)NC[C@H](Cc2ccc(O)cc2)NC(=O)[C@@H](NC(=O)[C@H](N)Cc2ccccc2)CSSC[C@@H](C(=O)N[C@H](C(N)=O)[C@@H](C)O)NC1=O | 0.68 | 9.1 | 20 |  |  | 
13 | CC(C)[C@@H]1NC[C@H](CCCCN)NC(=O)[C@@H](Cc2c[nH]c3ccccc23)NC(=O)[C@H](Cc2ccc(O)cc2)NC[C@@H](NC(=O)[C@H](N)Cc2ccccc2)CSSC[C@@H](C(=O)N[C@H](C(N)=O)[C@@H](C)O)NC1=O | 0.98 | 6.3 | 65 |  |  | 
14 | CC(C)[C@@H]1NC[C@H](CCCCN)NC(=O)[C@@H](Cc2c[nH]c3ccccc23)NC(=O)[C@H](Cc2ccc(O)cc2)NC[C@@H](NC(=O)[C@H](N)Cc2ccc3ccccc3c2)CSSC[C@@H](C(=O)N[C@H](C(N)=O)[C@@H](C)O)NC1=O | 3.44 | 1.8 | 50 |  |  | 
15 | CC(C)[C@@H]1CN[C@H](C(=O)N[C@H](C(N)=O)[C@@H](C)O)CSSC[C@H](NC(=O)[C@H](N)Cc2ccccc2)C(=O)N[C@@H](Cc2ccc(O)cc2)C(=O)N[C@H](Cc2c[nH]c3ccccc23)CN[C@@H](CCCCN)C(=O)N1 | <0.001 | >1000 | 2 |  |  | 
16 | CC(C)[C@@H]1CN[C@@H](C(=O)N[C@H](C(N)=O)[C@@H](C)O)CSSC[C@H](NC(=O)[C@@H](N)Cc2ccccc2)C(=O)N[C@@H](Cc2ccc(O)cc2)C(=O)N[C@H](Cc2c[nH]c3ccccc23)C(=O)N[C@@H](CCCCN)C(=O)N1 |  |  |  | 381 | 266 | Plasma GH [9]: 225 ng/mL
17 | CC(C)[C@H]1NC[C@H](CCCCN)NC(=O)[C@@H](Cc2c[nH]c3ccccc23)NC(=O)[C@H](Cc2ccc(O)cc2)NC[C@@H](NC(=O)[C@@H](N)Cc2ccccc2)CSSC[C@H](C(=O)N[C@H](C(N)=O)[C@@H](C)O)NC1=O |  |  |  | 250 | 124 | Plasma GH [10]: 258 ng/mL
18 | CC(C)[C@@H]1NC(=O)[C@H](CCCCN)NC(=O)[C@@H](Cc2c[nH]c3ccccc23)NC(=O)[C@H](Cc2ccc(O)cc2)NC(=O)[C@@H](NC(=O)[C@H](N)Cc2ccccc2)CSSC[C@H](CN[C@H](C(N)=O)[C@@H](C)O)NC1=O | 0.41 | 15 | 73 |  |  | 
19 | CC(C)[C@@H]1NC(=O)[C@H](CCCCN)NC[C@@H](Cc2c[nH]c3ccccc23)NC(=O)[C@H](Cc2ccc(O)cc2)NC(=O)[C@@H](NC(=O)[C@H](N)Cc2ccccc2)CSSC[C@@H](C(=O)N[C@H](C(N)=O)[C@@H](C)O)NC1=O | 0.03 | 190 | 2 |  |  | 
20 | CC(C)[C@H]1NC[C@H](CCCCN)NC(=O)[C@@H](Cc2c[nH]c3ccccc23)NC(=O)[C@H](Cc2ccc(O)cc2)NC[C@@H](NC(=O)[C@@H](N)Cc2ccc3ccccc3c2)CSSC[C@H](C(=O)N[C@H](C(N)=O)[C@@H](C)O)NC1=O |  |  |  | 291 | 133 | Plasma GH [13]: 433 ng/mL
